core dimer inh: inhibitors of HCV core protein dimerization, primary screen, biochemical, TR-FRET, high-throughput. inhibition, % at 5 µM. 300,000 compounds, 0.33% hits. AID 1899, 2009. TR-FRET GST/Flag-core106 dimerization, 1536-well;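 active = inhibition above the mean of all tested compounds plus 3 SD, set per screening campaign, cut at about 45% in these data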
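System – GST-tagged and Flag-tagged HCV core protein residues 1-106 · Repeats – one well for each compound · Technique – TR-FRET 671 and 617 nm emission · Doses – one concentration, 5 µM, in 0.5% DMSO · Times – 4 h, 22.5 °C incubation · Also added – Eu donor and XL665 acceptor anti-tag antibodies · Measure – percent inhibition of core106 dimerization signal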
EBNA-1 inh: EBNA-1 DNA-binding inhibitors, primary screen, biochemical, fluorescence polarization. inhibition, % at 14.8 µM. 300,000 compounds, 0.34% hits. AID 1950, 2009; in the data active = inhibition above about 28%
GPR7 antagonist: GPR7 receptor antagonists, primary screen, cell-based, fluorescence, single concentration; GPR7-expressing cells, fluorescence antagonist assay; Neuropeptides B/W receptor type 1 (Homo sapiens), P48145; 290,000 compounds, 1.1% hits; inhibition, % at 4.4 µM; in the data active = inhibition above about 16%, passing the limit was not always enough;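 note: cells stimulated with the agonist NPW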
Target sequence (P48145 whole entry, looked up): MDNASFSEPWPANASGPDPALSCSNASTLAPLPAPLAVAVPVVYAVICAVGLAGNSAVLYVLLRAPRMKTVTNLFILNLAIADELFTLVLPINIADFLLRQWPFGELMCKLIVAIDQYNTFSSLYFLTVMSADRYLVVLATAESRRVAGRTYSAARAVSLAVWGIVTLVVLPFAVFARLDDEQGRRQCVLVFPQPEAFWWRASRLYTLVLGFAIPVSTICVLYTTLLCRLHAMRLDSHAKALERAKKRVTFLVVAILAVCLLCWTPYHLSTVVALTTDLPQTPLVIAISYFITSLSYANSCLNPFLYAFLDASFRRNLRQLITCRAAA
EBV gp42 block: Epstein-Barr virus gp42 inhibitors, primary screen, biochemical, uHTS, fluorescence polarization; Fluorescence polarization binding assay, mP read-out; inhibition, % (tested at 21.74 µM); 220,000 compounds, 0.42% hits; AID 1085, 2008; in the data active = inhibition above about 50%
Target sequence (Q1HVG2 whole entry, looked up): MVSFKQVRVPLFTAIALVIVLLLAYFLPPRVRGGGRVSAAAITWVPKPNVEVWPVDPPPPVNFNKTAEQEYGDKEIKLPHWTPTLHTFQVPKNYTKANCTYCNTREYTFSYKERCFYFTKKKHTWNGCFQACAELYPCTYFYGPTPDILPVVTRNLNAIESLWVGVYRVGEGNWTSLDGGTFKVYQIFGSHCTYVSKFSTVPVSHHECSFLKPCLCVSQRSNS
ZTA DNA inh: ZTA (EBV) inhibition in EBNA-1 counter-screen | inhibition, % at 11 µM | AID 2234 | P03206 | ZTA-DNA binding, fluorescence polarization | 320,000 compounds, 0.15% hits; in the data active = inhibition above about 33%
HCV NS3 hel inh: inhibitors of HCV NS3 helicase, primary screen, biochemical, Cy5 molecular beacon fluorescence | Hepatitis C virus NS3 helicase | NS3 helicase DNA unwinding | inhibition, % at 10.9 µM | 290,000 compounds, 0.56% hits;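 active = inhibition above the mean of all tested compounds plus 3 SD, set per campaign, cut at about 35% in these data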
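System: HCV NS3 helicase fragment; control set: DMSO and thioflavine S; technique: Cy5 fluorescence at 0 and 60 min, beacon hairpin quenching; reagent: beacon DNA duplex substrate plus ATP; replicates: singlicate; schedule: 1 h reaction at 25 °C, ATP-initiated; medium: MOPS buffer pH 6.5 with MgCl2, DTT, Tween20, BSA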
GPR7 antag conf: GPR7 receptor antagonists, confirmation, cell-based, fluorescence, single concentration; shares compounds with GPR7 antagonist; inhibition, % at 4.4 µM; GPR7-expressing cells, calcium fluorescence antagonist mode; AID 1952, 2009; 2,400 compounds, 52% hits; in the data active = inhibition above about 24%;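 note: stimulated with the GPR7 agonist NPW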
MCHR1 antag: MCHR1 antagonists in cells, counter-screen for GPR7 antagonist project, cell-based, fluorescence, human; shares compounds with GPR7 antagonist; MCHR1-expressing cells, fluorescence antagonist assay; inhibition, % at 4.4 µM; 2,400 compounds, 62% hits; AID 2148, 2009; in the data active = inhibition above about 22%
A number is an active result; - = inactive; . = not tested or not shown. Shown are actives, neighbours in structure and some others; about 2.3% of the full set was active somewhere.

SMILES	core dimer inh	EBNA-1 inh	GPR7 antagonist	EBV gp42 block	ZTA DNA inh	HCV NS3 hel inh	GPR7 antag conf	MCHR1 antag
CCOc1ccc(NC(=O)c2ccc3c(=O)n(-c4ccc(OC)cc4OC)c(=S)[nH]c3c2)cc1	-	-	24	.	-	-	44	65
CCOc1ccc(N2C(=O)C3=C(C(c4ccc(Cl)cc4)=NCCN3)C2c2cccnc2)cc1 (centres undefined)	-	-	-	-	-	-	.	.
CC(=O)OCCNc1cc(N2CCN(C)CC2)c2noc3c2c1C(=O)c1ccccc1-3	.	.	-	-	.	-	.	.
Cc1ccc2c(c1)CCCN2CC(=O)Nc1cccc(S(=O)(=O)N2CCCC2)c1	.	.	.	.	-	.	.	.
CNc1ccccc1C(=O)OCC(=O)c1ccc(F)cc1	-	-	23.5	-	-	-	-	-
Cc1cc2nc(C3CCN(C(=S)NCCCOC(C)C)CC3)[nH]c2cc1C	-	-	-	-	-	-	.	.
O=c1c2c(nc3cc(-c4ccc(F)cc4)[nH]n13)CCC2	-	-	29.5	-	-	-	-	-
CC(=O)Nc1ccc(NC(=O)C2(C)CC2(Cl)Cl)cc1 (centres undefined)	-	-	-	-	-	-	.	.
O=C(NCCO)c1ccc2nc(-c3ccco3)c(-c3ccco3)nc2c1	-	-	-	-	-	-	.	.
Cc1sc(NC(=O)c2ccco2)c(CN2CCN(c3ccccn3)CC2)c1C	-	-	31.9	-	-	-	-	48.8
CCOc1ncccc1C(=O)N1CCN(c2cccc(C)c2C)CC1	.	.	28.3	-	.	-	-	34.2
CN(Cc1ccccc1)C(=S)Nc1ccc2nc3n(c(=O)c2c1)CCCCC3	-	-	-	-	-	-	.	.
CCc1nnc(NC(=O)Cc2ccc(OC)c(OC)c2)s1	-	-	-	-	-	-	.	.
COc1ccc(OCC(O)Cn2c(=N)n(CCN3CCCCC3)c3ccccc32)cc1 (centres undefined)	-	-	29	-	-	-	-	23
COc1cccc(NC(=O)Nc2nc(-c3ccc(OC)c(OC)c3)cs2)c1	-	-	74	.	-	-	92	93
COc1cccc(C(=O)Nc2ccc(C(=O)c3ccncc3)cc2)c1	-	-	23	.	-	-	-	47
O=C(OCc1c(-c2ccccc2)ncc2ccccc12)c1ccc(Cl)cc1Cl	.	.	.	.	-	.	.	.
O=C(N/N=C/c1cccc(OC(=O)c2ccco2)c1)c1ccc(F)cc1	-	-	22	-	-	-	-	23
CCOC(=O)CC(NC(=O)Cc1ccccc1)c1ccccc1Cl (centres undefined)	-	-	-	-	-	-	.	.
O=C(NNC(=O)c1cccc(O)c1)Nc1ccc([N+](=O)[O-])cc1	-	-	-	-	-	-	.	.
COc1ccc(C2C(O)C(c3c[nH]c4ccccc34)=NN2C(=O)CCl)cc1 (centres undefined)	-	-	22	.	-	-	39	47
Cc1cccc(CN2CCNC2=O)c1	-	-	21.0	-	-	-	-	-
S=C1NC2=C(CCC/C2=C\c2ccccc2)C(c2ccccc2)N1 (centres undefined)	-	-	-	-	-	-	.	.
COc1ccc2c(c1)sc(N)[n+]2Cc1cc(C)cc2cccnc12	-	-	38	-	-	-	41	57
Cc1ccc(-c2nn(-c3ccccc3)cc2CNCc2ccccc2)cc1	-	-	23.5	-	-	-	41.1	52.9
SMILES	core dimer inh	EBNA-1 inh	GPR7 antagonist	EBV gp42 block	ZTA DNA inh	HCV NS3 hel inh	GPR7 antag conf	MCHR1 antag
Cc1ccc(NC2=C(Cl)C(=O)OC2OC(=O)c2ccccc2)c(C)c1 (centres undefined)	-	-	-	-	-	-	.	.
O=C(COc1ccc(-c2ccccc2)cc1)N/N=C/c1ccccc1Br	-	-	-	-	-	-	.	.
COc1ccc(-c2ccc(=O)n(Cc3ccc([N+](=O)[O-])cc3)n2)cc1	-	-	36.2	-	-	-	52.0	82.8
O=C(NC1CCCc2c1cnn2-c1ccc(F)cc1F)c1csnn1 (centres undefined)	-	-	-	.	-	-	.	.
CCN(CC(=O)Nc1ccc(NC(C)=O)cc1)C(=O)COc1ccccc1Cc1ccccc1	.	.	-	.	.	-	.	.
CCOc1cc(NC(=S)NCCCN2CCOCC2)c(OCC)cc1NC(=O)c1ccc(C)cc1	-	-	-	-	-	-	.	.
OCCC1CN(Cc2cccc3nonc23)CCN1C1CCCCC1 (centres undefined)	-	-	-	-	-	-	.	.
Cc1ccc(NC(=O)c2cc(-c3ccc(C)o3)nc3ccccc23)cc1	-	-	-	-	-	-	.	.
CCN1CCN(c2nc3ccccc3nc2C(C#N)S(=O)(=O)c2ccc(C)cc2)CC1 (centres undefined)	-	-	-	-	-	-	.	.
CC1(CCc2ccc3c(c2)OCO3)NCCc2c1[nH]c1ccccc21 (centres undefined)	-	-	60	.	-	-	39	45
O=C(CSc1nnc(CNC(=O)c2ccccc2)o1)NCc1ccccc1Cl	-	-	-	.	-	-	.	.
COc1ccc(NC(=O)Nc2ccc(F)c(Cl)c2)cc1	-	-	-	-	-	-	.	.
O=C(c1ccc(Cl)cc1)C(CN1CCCC1)c1ccccc1 (centres undefined)	-	-	74.2	.	-	-	46.4	86.9
CCCCn1c(=O)[nH]c(=O)c2c1nc(-c1cc(Br)c(OCC)c(OC)c1)n2C	-	-	-	.	-	-	.	.
CC(NCCC(c1ccccc1)c1ccccc1)c1ccccc1 (centres undefined)	-	-	28.1	-	-	-	50.8	54.6
Cc1cc2oc(=O)cc(CNc3ccccc3F)c2cc1O	-	-	38.0	.	-	-	44.1	68.1
O=C(CSc1nnc(-c2ccncc2)n1-c1ccccc1)NC1CC1	-	-	-	.	-	-	.	.
Cc1ccc(S(=O)(=O)Oc2ccc(/C=C3\C(=N)N4N=C(S(C)(=O)=O)SC4=NC3=O)cc2)cc1	-	-	29.5	.	-	-	-	-
Clc1ccc2[nH]c3c(NCCN4CCOCC4)ncnc3c2c1	-	-	-	-	-	-	.	.
CC(=O)NC(CC(=O)NC1CCCCCC1)c1ccccc1 (centres undefined)	-	-	-	-	-	-	.	.
Cc1ccc2nc(C)c3c(c2c1)N(c1ccc(F)cc1)CC3	-	-	34.9	-	-	-	42.4	31.0
Cn1c(/C(C#N)=C/c2cccc(O)c2)nc2ccccc21	-	-	-	-	-	-	.	.

Screening data deposited in PubChem by several laboratories.
